Source: PubChem BioAssay (several laboratories)
S1P3 agonist – activates the human S1P3 receptor | Q99500 | S1P3 NFAT-BLA reporter cells, agonism, FRET ratio; relative to 1 µM S1P, basal subtracted | activation, % at 4.5 µM | hit rate 0.1% among 60,000 | AID 373;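 active = activation above the screen-wide mean plus 3 SD, cut at about 4.5% in these data, passing the limit was not always enough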
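Assay system: CHO cells stably expressing human S1P3, Gα16 and NFAT-β-lactamase reporter. Timing: overnight plating, 4 h compound 37 °C, 2 h substrate RT. Signal: β-lactamase FRET emission ratio 460/535 nm. Measure: percent activation versus median 1 µM S1P response, basal-subtracted, per plate. Repeats: primary screen single test, confirmation screen in triplicate.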
S1P1 ag-PAM – activates or potentiates agonism at human S1P1 receptor. S1P1 CRE-bla cells, forskolin, beta-lactamase FRET, potentiator mode; S1P1 agonist co-added at EC20, 2 nM; 100% = saturating reference agonist, 0% = basal. P21453. hit rate 0.57% among 56,000. AID 449. activation, % at 9.5 µM;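 active = activation above a cutoff set at the mean activation of all tested compounds plus 3 SD, cut at about 54% in these data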;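 also: forskolin at 4 µM as EC80 and the EC20 agonist is SEW2871; 100% = SEW2871 at its EC100 plus forskolin at EC80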
SF1 activator – SF-1 (human) activation. CHO-K1 Gal4-SF-1 LBD luciferase reporter; % increase over DMSO SF-1-specific signal. activation, % at 10 µM. hit rate 1.9% among 65,000;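 active = activation above the mean activation of all tested compounds plus 3 SD, cut at about 50% in these data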
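Material: Transient Gal4-SF-1 LBD reporter, CHO-K1 | Input: 4,000 cells/well | Dosing: One dose, 10 µM compound, 1% DMSO | Incubation: 20 h compound treatment, 37 °C | Detection: SteadyLite luciferase luminescence | Evaluation: Percent activation relative to DMSO median and mock-transfected background | Benchmarks: DMSO-treated SF-1-transfected cells as negative, DMSO-treated mock-transfected cells lacking SF-1 as background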
M1 antag – M1 muscarinic receptor (rat) antagonism; P08482; CHO-M1 cells, Fluo-4 calcium, ACh EC80 antagonist mode; stronger effect = lower value; B-score at 10 µM; hit rate 3.4% among 64,000; AID 628;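 active = calcium fluorescence response, raw or row-and-column corrected B-score, differing from the plate sample mean either way at a set confidence level, mostly lower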
RORA act – activators of human nuclear receptor RORA; hit rate 1.5% among 65,000; activation, % at 10 µM; P35398; CHO-K1 Gal4-RORA LBD luciferase reporter, luminescence; percent increase over mock-subtracted basal signal;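 active = activation above the mean of all tested compounds plus 3 SD, cut at about 49% in these data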;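 also: 0% = DMSO-treated RORA cells and 100% = added signal equal to DMSO minus mock-transfected cells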
Target sequence (P35398 whole entry, looked up, the tested form may be a part): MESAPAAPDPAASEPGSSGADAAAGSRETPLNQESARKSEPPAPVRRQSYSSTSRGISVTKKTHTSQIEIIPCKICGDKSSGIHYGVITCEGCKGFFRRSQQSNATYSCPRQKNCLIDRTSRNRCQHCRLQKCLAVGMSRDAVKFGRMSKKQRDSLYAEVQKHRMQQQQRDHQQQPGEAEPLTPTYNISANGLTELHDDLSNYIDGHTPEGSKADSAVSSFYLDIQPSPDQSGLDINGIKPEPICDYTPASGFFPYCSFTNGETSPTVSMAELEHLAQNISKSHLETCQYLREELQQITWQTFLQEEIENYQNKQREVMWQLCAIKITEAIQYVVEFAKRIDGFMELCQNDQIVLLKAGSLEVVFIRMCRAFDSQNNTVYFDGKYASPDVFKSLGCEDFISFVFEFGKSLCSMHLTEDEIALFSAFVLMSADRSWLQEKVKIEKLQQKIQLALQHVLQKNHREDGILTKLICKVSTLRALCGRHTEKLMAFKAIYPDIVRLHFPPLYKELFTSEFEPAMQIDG
M1 agonist – activates the M1 muscarinic receptor; CHO-M1 cells, Fluo-4 calcium fluorescence, agonist mode; stronger effect = higher value; B-score at 10 µM; hit rate 3% among 64,000; AID 626;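 active = fluorescence rise, raw or as B-score row- and column-corrected plate score, outside the 99.7% band of its plate's samples, either direction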
* marks the source's active call; other numbers are inactive results; / = no result given. Only some compounds are listed: those with a hit (about 8.8% of all), similar ones and a draw of the others.

SMILES | S1P3 agonist | S1P1 ag-PAM | SF1 activator | M1 antag | RORA act | M1 agonist
Cc1ccc(-c2nnc(-c3ccccc3)o2)cc1Br | -1 | 15 | 43 | 0.62 | 8 | -0.35
Nc1ccccc1SCc1cn2ccccc2n1 | 0 | 1 | 30 | 0.54 | 49* | -1.3
Cc1cccc(-c2nc(C#N)c(NC3CCCCC3)o2)c1 | -4 | 68* | 50* | -0.043 | 35 | -0.15
CCCCn1c(SCC2CCCCO2)nc2cc(S(N)(=O)=O)ccc21 (stereo not given) | -1 | 3 | 0 | -0.028 | 8 | 0.16
COc1ccc2c(c1)CCc1c(C(=O)NC3CCCCC3)noc1-2 | -1 | 94 | 54* | / | 34 | /
COc1cc(C2=NOC(C(=O)NCc3ccco3)C2)cc(OC)c1OC (stereo not given) | 0 | 20 | 55* | 0.35 | 82* | -0.91
CCN(CCCNC(=O)c1cn(CC)c2ccc(S(=O)(=O)N(C)C)cc2c1=O)c1cccc(C)c1 | -1 | -10 | 10 | -0.54 | 62* | 0.14
O=C(CN1CCN(Cc2ccccc2)CC1)NCC1COc2ccccc2O1 (stereo not given) | / | / | / | 0.23 | / | -0.072
O=C(Nc1cccc(Cl)c1)c1cnn2cccnc12 | -1 | / | 105* | 0.43 | 48 | -0.38
Cc1nn(C)c(C)c1Sc1ccc(Br)cc1 | -2 | 19 | -17 | -0.6 | -3 | 0.67
CCOC(=O)CNC(=O)CSc1nc2nc(C)c(Br)cc2[nH]1 | -2 | -11 | 22 | -0.5 | 10 | -0.062
OCCn1c(-c2ccc3c(c2)OCO3)csc1=Nc1ccccc1 | -2 | 30 | 51* | -0.48 | 46 | 0.032
Cc1cc(C)n2nc(SCC3COc4ccccc4O3)nc2n1 (stereo not given) | -1 | -3 | 55* | 0.69 | 29 | -0.027
Cc1cccc2nc(CSCc3ccco3)cn12 | 1 | 3 | 55* | 0.99 | 46 | 0.11
CCn1cc(S(=O)(=O)CC(=O)Nc2cc(C)ccc2C)c2ccccc21 | 1 | -4 | -4 | -0.81 | -6 | 0.077
CCC(=O)N1CCNC(=O)C1CC(=O)Nc1ccc(C)c(Cl)c1 (stereo not given) | -1 | -18 | -5 | -0.28 | -18 | 0.62
OCCOCCNc1ncnc2c1cnn2-c1ccc(Cl)cc1 | -4 | -15 | 64* | 0.079 | 7 | 1.2
CNC(=O)c1cc2c(=O)n3cccc(C)c3nc2n(C(C)C)c1=N | 1 | -39 | -5 | 0.042 | -6 | 0.63
O=C(Nc1ccccc1)Nc1cccc2cccnc12 | 0 | 15 | 47 | -0.67 | 86* | 0.18
CCOC(=O)c1sc(NC(=O)CSc2nnc(-c3ccco3)n2CC)c(C(=O)OCC)c1C | 0 | 19 | 28 | -0.065 | 0 | -0.51
COc1ccc(NC(=O)c2cnc3n(c2=O)CCS3)cc1OC | 0 | -4 | 9 | 0.91 | 15 | -0.17
O=c1oc2ccccc2cc1-c1cn2cccnc2n1 | 0 | 14 | 36 | -0.27 | 55* | 0.91
O=C(CSc1ncn[nH]1)Nc1nc(-c2ccccc2)ns1 | 0 | -26 | 55* | -0.81 | 38 | -0.73
O=C(OCC(=O)N1CCN(c2ccccc2)CC1)c1ccccn1 | 0 | -25 | -7 | 0.2 | -18 | -0.61
CC1(C)CC(=O)C2=C(C1)NC(SCC(=O)Nc1ccccc1)=C(C#N)C21CCCCC1 | -1 | 20 | -10 | 1.1 | 15 | -1
SMILES | S1P3 agonist | S1P1 ag-PAM | SF1 activator | M1 antag | RORA act | M1 agonist
Cc1cc2c(cc1C)NC(c1c(C)n(C)n(-c3ccccc3)c1=O)C1=C(CC(C)(C)CC1=O)N2 (stereo not given) | / | / | 62* | -0.38 | 36 | 47*
CCn1ccc(C(=O)Nc2ccc(Cl)cn2)n1 | -1 | -4 | 78* | -0.19 | 59* | 0.12
Cc1nn(-c2nc3ccccc3n2Cc2ccccc2)c2c1C(=O)CC(C)(C)C2 | -1 | 30 | 11 | 1.1 | 6 | 1
CCOc1ccc(-c2nnc(-c3cccnc3)o2)cc1OCC | -1 | 89* | -4 | -0.64 | -1 | 0.88
CC(C)C1O/C(=N/C(=O)Nc2ccc(Cl)c(Cl)c2)NC1=O (stereo not given) | 0 | 12 | 3 | -0.14 | 7 | -0.92
O=C1C2CC=CCC2C(=O)N1c1ccc(Cc2ccncc2)cc1 (stereo not given) | -1 | 43 | -17 | -1.1 | -6 | -3
